Measured values as given in ChEMBL document CHEMBL1131506, “Development of a binding model to protein tyrosine kinases for substituted pyrido[2,3-d]pyrimidine inhibitors” (J Med Chem, 1998).
pIC50: −log10 of the molar value.

What was measured:
[1] = target: Fibroblast growth factor receptor (Homo sapiens, UniProt P22607+P11362+P22455+P21802); assay: Inhibitory concentration of compound against human fibroblast growth factor receptor; format: protein assay
[2] = target: Proto-oncogene tyrosine-protein kinase Src (Gallus gallus, UniProt P00523); assay: Inhibition of chicken c-Src tyrosine kinase
Summary of the method: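 Recombinant avian c-Src expressed in baculovirus-infected insect cells, immunopurified on polystyrene beads carrying a covalently linked Src-specific monoclonal antibody. The enzyme-bead suspension was assayed in vitro with 40 µM ATP, measuring 32P-phosphate transfer into a trichloroacetic acid-precipitable random glutamate/tyrosine (4:1) copolymer. The IC50 was in µM.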

[3] = target: Platelet-derived growth factor receptor (Mus musculus, UniProt P05622+P26618); assay: Inhibitory concentration of compound against mouse Platelet-derived growth factor receptor
[4] = target: Epidermal growth factor receptor (Homo sapiens, UniProt P00533); assay: Inhibition of human epidermal growth factor receptor
Chain of Epidermal growth factor receptor (P00533 whole entry): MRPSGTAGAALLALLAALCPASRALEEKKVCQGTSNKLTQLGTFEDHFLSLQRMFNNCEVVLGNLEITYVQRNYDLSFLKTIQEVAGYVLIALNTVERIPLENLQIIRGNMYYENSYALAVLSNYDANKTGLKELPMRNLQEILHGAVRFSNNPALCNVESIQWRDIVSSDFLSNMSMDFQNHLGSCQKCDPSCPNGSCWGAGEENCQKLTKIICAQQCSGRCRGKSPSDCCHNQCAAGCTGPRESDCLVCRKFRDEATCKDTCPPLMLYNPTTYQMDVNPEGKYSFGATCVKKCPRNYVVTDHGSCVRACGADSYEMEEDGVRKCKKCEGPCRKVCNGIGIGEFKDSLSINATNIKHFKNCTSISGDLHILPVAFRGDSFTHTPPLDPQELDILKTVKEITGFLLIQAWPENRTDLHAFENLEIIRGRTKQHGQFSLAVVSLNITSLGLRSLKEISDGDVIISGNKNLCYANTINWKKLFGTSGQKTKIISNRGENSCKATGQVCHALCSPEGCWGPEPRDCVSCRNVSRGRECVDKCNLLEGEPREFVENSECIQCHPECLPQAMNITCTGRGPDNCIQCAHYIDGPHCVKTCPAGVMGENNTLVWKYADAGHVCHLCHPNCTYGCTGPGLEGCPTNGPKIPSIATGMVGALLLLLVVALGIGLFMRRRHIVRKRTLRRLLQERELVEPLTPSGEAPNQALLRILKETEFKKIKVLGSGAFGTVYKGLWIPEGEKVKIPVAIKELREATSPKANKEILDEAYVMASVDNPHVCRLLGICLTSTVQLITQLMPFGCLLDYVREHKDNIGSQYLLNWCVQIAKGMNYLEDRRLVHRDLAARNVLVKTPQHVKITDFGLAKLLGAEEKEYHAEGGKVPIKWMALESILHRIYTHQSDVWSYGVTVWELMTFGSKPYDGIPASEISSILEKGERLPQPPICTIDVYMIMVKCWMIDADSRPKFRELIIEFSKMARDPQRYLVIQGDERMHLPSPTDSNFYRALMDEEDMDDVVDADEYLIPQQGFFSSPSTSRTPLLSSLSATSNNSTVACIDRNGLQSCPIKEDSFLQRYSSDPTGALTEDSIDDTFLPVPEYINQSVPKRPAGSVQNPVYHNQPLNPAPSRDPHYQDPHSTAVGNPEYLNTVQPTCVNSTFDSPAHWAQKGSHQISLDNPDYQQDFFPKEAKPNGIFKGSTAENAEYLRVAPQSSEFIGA

SMILES	IC50 [1]	pIC50 [2]	pIC50 [3]	pIC50 [4]
CN(C)c1cc(-c2cc3cnc(N)nc3nc2NC(=O)NC(C)(C)C)cc(N(C)C)c1	> 16000 nM	< 4.30	< 4.30	–
COc1cc(OC)cc(-c2cc3cnc(N)nc3n(C)c2=O)c1	126 nM	< 4.30	4.37	–
Cn1c(=O)c(-c2c(Cl)cccc2Cl)cc2cnc(Nc3ccc(CC(=O)O)cc3)nc21	61 nM	8.00	7.15	–
CN1CCN(c2ccc(Nc3ncc4cc(-c5c(Cl)cccc5Cl)c(=O)n(C)c4n3)cc2)CC1	51 nM	–	6.94	–
COc1cc(OC)cc(-c2cc3cnc(N)nc3nc2NC(=O)NC(C)(C)C)c1	–	< 4.30	–	–
CC(C)(C)NC(=O)Nc1nc2nc(N)ncc2cc1-c1cc(C(F)(F)F)cc(C(F)(F)F)c1	> 50000 nM	< 4.30	< 4.30	–
CN(C)c1ncc2cc(-c3c(Cl)cccc3Cl)c(=O)n(C)c2n1	> 50000 nM	< 4.30	< 4.30	< 4.30
CN1CCN(CCCNc2ncc3cc(-c4c(Cl)cccc4Cl)c(=O)n(C)c3n2)CC1	348 nM	6.63	5.57	–
COc1ccc(NC(=O)Nc2nc3nc(NCCCN4CCN(C)CC4)ncc3cc2-c2c(Cl)cccc2Cl)cc1	–	7.55	–	6.14
CN1CCN(CCCNc2ncc3cc(-c4c(Cl)cccc4Cl)c(NC(=O)NC4CCCCC4)nc3n2)CC1	–	–	–	6.06
CN1CCN(CCCNc2ncc3cc(-c4c(Cl)cccc4Cl)c(NC(=O)NCc4ccccc4)nc3n2)CC1	–	7.52	–	6.01
Cn1c(=O)c(-c2c(Cl)cccc2Cl)cc2cncnc21	> 50000 nM	< 5.00	< 4.30	< 4.30
Cc1ncc2cc(-c3c(Cl)cccc3Cl)c(=O)n(C)c2n1	> 50000 nM	< 4.30	< 4.30	< 4.30
CCN(CC)CCOc1cccc(Nc2ncc3cc(-c4c(Cl)cccc4Cl)c(=O)n(C)c3n2)c1	–	8.05	–	–
CCOc1cc(OCC)cc(-c2cc3cnc(N)nc3nc2NC(=O)NC(C)(C)C)c1	1650 nM	< 4.30	< 4.30	–
